Assay results from ChEMBL document CHEMBL1134545, “Design, synthesis, DNA binding, and biological evaluation of water-soluble hybrid molecules containing two pyrazole analogues of the alkylating cyclopropylpyrroloindole (CPI) subunit of the antitumor agent CC-1065 and polypyrrole minor groove binders” (J Med Chem, 2001).
Values after ≈ are worked out from the molar mass of the structure shown.

How the values were obtained:
Daudi = experiment: In vitro antitumor activity against Human B-lymphoblast (Daudi) cell lines.; format: functional, cell-based
Procedure, shortened: (§1)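 Cells seeded at 250 000-300 000 cells/mL and exposed to a range of compound concentrations. Incubation for 2-3 days at 37 °C, followed by Coulter counter cell counts. IC50 is the concentration that lowers cell number by 50%. Reported as mean ± SE from dose-response curves of at least three independent experiments.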

CCRF-CEM = experiment: In vitro antitumor activity against Human T-lymphoblast (CEM) cell lines.; format: functional, cell-based; procedure, shortened: as §1
FM3A = experiment: In vitro antitumor activity against Murine mammary carcinoma (FM3A) cell lines.; format: functional, cell-based; settings: Mus musculus; procedure, shortened: as §1
MOLT-4 = experiment: In vitro antitumor activity against Human T-lymphoblast (Molt/4) cell lines.; format: functional, cell-based; procedure, shortened: as §1
L1210 [1] = experiment: In vitro antitumor activity against Murine leukemia (L1210) cell lines.; format: functional, cell-based; settings: Mus musculus; procedure, shortened: as §1
E6SM [2] = experiment: Antiviral activity against […] in E6SM cell cultures; format: functional; settings: Homo sapiens
Procedure, shortened: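 E6SM cells grown in MEM with 10% inactivated FCS, 2 mM L-glutamine and 0.3% NaHCO3, infected, then treated with varying compound concentrations. MIC is the concentration reducing virus-induced cytopathogenicity by 50%, recorded once CPE reached completion in untreated infected controls.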

E6SM [3] = experiment: Antiviral activity against Vaccinia virus in E6SM cell cultures; format: functional; settings: Homo sapiens
Procedure, shortened: (§2)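 Confluent E6SM cells, grown in MEM with 10% inactivated FCS, 2 mM L-glutamine and 0.3% NaHCO3, inoculated with 100 CCID50 per well. After 1 or 2 h, residual virus removed. Cells then incubated in MEM with 2% FCS and varying compound concentrations for 3 days. MIC is the concentration reducing virus-induced cytopathicity by 50% versus untreated control, read when control CPE complete.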

E6SM [4] = experiment: Antiviral activity against herpes simplex virus-1 KOS (HSV-1) in E6SM cell cultures; format: functional; settings: Homo sapiens; procedure, shortened: as §2
E6SM [5] = experiment: Antiviral activity against herpes simplex virus-1 TK-VMW 1837 (HSV-1) in E6SM cell cultures; format: functional; settings: Homo sapiens; procedure, shortened: as §2
E6SM [6] = experiment: Minimum cytotoxic concentration required to cause a microscopically detectable alteration of normal cell morphology; format: functional; settings: Homo sapiens
Procedure, shortened: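 E6SM cell cultures exposed to compound for the same duration as the antiviral assays. Cells examined under a microscope. MCC is the lowest concentration causing detectable alteration of normal cell morphology.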

E6SM [7] = experiment: Antiviral activity against herpes simplex virus-2 G (HSV-2) in E6SM cell cultures; format: functional; settings: Homo sapiens
Procedure, shortened: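 Confluent E6SM cells (MEM, 10% inactivated FCS) were infected with HSV-2 strain G at 100 CCID50 per well. After 1 or 2 h, residual virus was removed and the cells were incubated in MEM with 2% FCS and varying compound concentrations. MIC is the concentration reducing cytopathicity by 50%, recorded when control infected cultures reached full CPE (3 days).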

E6SM [8] = experiment: Antiviral activity against herpes simplex virus-1 TK-KOS ACV (HSV-1) in E6SM cell cultures; format: functional; settings: Homo sapiens; procedure, shortened: as §2
L1210 [9] = experiment: Cytotoxicity against L1210 leukemia cells; format: functional, cell-based; settings: Mus musculus; procedure, shortened: as §1

Compound | IC50 (Daudi) [nM] | IC50 (CCRF-CEM) [nM] | IC50 (FM3A) [nM] | IC50 (MOLT-4) [nM] | IC50 (L1210 [1]) [nM] | MIC (E6SM [2]) [µg/mL] | MIC (E6SM [3]) [µg/mL] | MIC (E6SM [4]) [µg/mL] | MIC (E6SM [5]) [µg/mL] | MCC (E6SM [6]) [µg/mL] | MIC (E6SM [7]) [µg/mL] | MIC (E6SM [8]) [µg/mL] | IC50 (L1210 [9]) [nM]
Cc1n[nH]c2c(O)cc3c(c12)C(CCl)CN3C(=O)c1cc(C(=O)Nc2cc(C(=O)NCCC(=N)N)n(C)c2)n(C)n1 (stereo not given) | 150 | 230 | 1600 | 340 | 58 |  |  |  |  |  |  |  | 
Cn1cc(NC(=O)c2cc(NC(=O)c3cc(C(=O)N4CC(CCl)c5c4cc(O)c4c5cnn4Cc4ccccc4)nn3C)cn2C)cc1C(=O)NCCC(=N)N (stereo not given) | 38 | 210 | 5600 | 160 | 600 |  |  |  |  |  |  |  | 
Cc1n[nH]c2c(O)cc3c(c12)C(CCl)CN3C(=O)c1cc(C(=O)Nc2cc(C(=O)Nc3cc(C(=O)NCCC(=N)N)n(C)c3)n(C)c2)n(C)n1 (stereo not given) | 22 | 39 | 190 | 45 | 19 |  |  |  |  |  |  |  | 
Cn1cc(NC(=O)c2cc(C(=O)N3CC(CCl)c4c3cc(O)c3c4cnn3Cc3ccccc3)nn2C)cc1C(=O)NCCC(=N)N (stereo not given) | 11 | 70 | 4000 | 130 | 240 |  |  |  |  |  |  |  | 
Cn1cc(NC(=O)c2cc(NC(=O)c3cc(NC(=O)c4cc(C(=O)N5CC(CCl)c6c5cc(O)c5c6cnn5Cc5ccccc5)nn4C)cn3C)cn2C)cc1C(=O)NCCC(=N)N (stereo not given) | 100 | 400 | 19300 | 310 | 400 |  |  |  |  |  |  |  | 
Cc1n[nH]c2c(O)cc3c(c12)C(CCl)CN3C(=O)c1cc(C(=O)Nc2cc(C(=O)Nc3cc(C(=O)Nc4cc(C(=O)NCCC(=N)N)n(C)c4)n(C)c3)n(C)c2)n(C)n1.Cl (stereo not given) | 8.8 | 71 | 31 | 17 | 7.4 | > 0.16 | 0.019 | > 0.16 | > 0.16 | 0.8 | 0.16 | > 0.16 | 
Cc1n[nH]c2c(O)cc3c(c12)C(CCl)CN3C(=O)OC(C)(C)C (stereo not given) | 680 | 1260 | 1400 | 1740 | 520 | > 1.6 |  | > 1.6 | > 1.6 | 8 | > 1.6 | > 1.6 | 
CC(C)(C)OC(=O)N1CC(CCl)c2c1cc(O)c1c2cnn1Cc1ccccc1 (stereo not given) | 7520 | 6720 | 18300 | 8550 | 2710 |  |  |  |  |  |  |  | 
Cc1nn(Cc2ccccc2)c2c1C13CC1CN(C(=O)OC(C)(C)C)C3=CC2=O (racemic) |  |  |  |  |  |  |  |  |  |  |  |  | 3060
Nc1nc2c(ncn2COCCO)c(=O)[nH]1 [ACYCLOVIR] |  |  |  |  |  | > 400 |  | 0.077 (≈ 0.342 µM) | 0.384 (≈ 1.71 µM) | > 400 | 0.077 (≈ 0.342 µM) | 48 (≈ 213 µM) | 
O=c1[nH]c(=O)n([C@H]2C[C@H](O)[C@@H](CO)O2)cc1/C=C/Br [BRIVUDINE] |  |  |  |  |  | > 400 | 0.077 (≈ 0.231 µM) | 0.015 (≈ 0.045 µM) | 0.128 (≈ 0.384 µM) | > 400 | 240 (≈ 720 µM) | 240 (≈ 720 µM) | 
Nc1nc2c(ncn2COC(CO)CO)c(=O)[nH]1 [GANCICLOVIR] |  |  |  |  |  | > 100 |  | 0.004 (≈ 0.0157 µM) | 0.019 (≈ 0.0744 µM) | > 100 | 0.004 (≈ 0.0157 µM) | 1.92 (≈ 7.52 µM) | 
NC(=O)c1ncn([C@@H]2O[C@H](CO)[C@@H](O)[C@H]2O)n1 [RIBAVIRIN] |  |  |  |  |  | 48 (≈ 197 µM) | 16 (≈ 65.5 µM) | 240 (≈ 983 µM) | 240 (≈ 983 µM) | > 400 | 48 (≈ 197 µM) | 240 (≈ 983 µM) | 
